# Neddyl block = blocks human cullin neddylation; P61081+Q13564; TR-FRET cullin neddylation, biochemical; inhibition, % at 25 µM; actives 0.58% (n = 360,000); in the data active means inhibition above about 36%
# Tb MetRS inh = blocks T. brucei methionyl-tRNA synthetase activity. actives 0.4% (n = 360,000). purified T. brucei MetRS, ATP depletion, Kinase-Glo luminescence. inhibition, % at 11.9 µM;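 active means inhibition above a per-plate cutoff of the control wells' mean inhibition plus 3 SD, cut at about 5.5% in these data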;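 further: 0% = DMSO wells median and 100% = median of wells with control inhibitor compound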
#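 assay system = parasite MetRS enzyme | timing = 15 min preincubation, 2 h reaction, all 25 °C | evaluation = percent inhibition relative to median high and low control wells | medium = HEPES buffer containing pyrophosphatase, BSA, spermine, DTT | compound = single dose, 11.9 µM final nominal, 0.9% final DMSO | detection = Kinase-Glo luminescence, ATP depletion format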
# HNF4A DNA FP = change in binding of human HNF4 alpha to DNA; actives 0.3% (n = 360,000); HNF4a-FITC DNA binding, fluorescence polarization, 1 h; activity change, % at 10 µM; AID 1224865; in the data active means activity change above about 30%, passing the limit was not always enough
# Target sequence (P41235 whole entry, looked up): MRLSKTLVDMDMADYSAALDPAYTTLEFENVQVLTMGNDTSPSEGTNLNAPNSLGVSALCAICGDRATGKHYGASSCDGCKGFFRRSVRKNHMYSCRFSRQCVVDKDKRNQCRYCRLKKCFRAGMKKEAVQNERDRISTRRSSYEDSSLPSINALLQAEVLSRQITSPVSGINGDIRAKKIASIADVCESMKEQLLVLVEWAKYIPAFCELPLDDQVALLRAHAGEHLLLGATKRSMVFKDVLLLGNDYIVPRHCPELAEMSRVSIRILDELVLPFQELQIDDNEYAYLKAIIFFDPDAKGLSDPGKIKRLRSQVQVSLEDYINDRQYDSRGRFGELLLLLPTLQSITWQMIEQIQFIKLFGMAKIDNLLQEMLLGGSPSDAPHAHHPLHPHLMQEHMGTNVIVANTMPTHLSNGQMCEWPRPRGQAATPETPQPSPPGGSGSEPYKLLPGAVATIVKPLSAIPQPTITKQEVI
# Rpn11 block = blocks the human proteasome subunit Rpn11; actives 0.59% (n = 360,000); O00487; inhibition, % at 20 µM; human 26S proteasome, Ub4-pepOG fluorescence polarization; 20S core pre-blocked with epoxomicin;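 active means inhibition at 20 µM, scaled to each plate's controls, above about 33%, limit read from the data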
# Target sequence (O00487 whole entry, looked up): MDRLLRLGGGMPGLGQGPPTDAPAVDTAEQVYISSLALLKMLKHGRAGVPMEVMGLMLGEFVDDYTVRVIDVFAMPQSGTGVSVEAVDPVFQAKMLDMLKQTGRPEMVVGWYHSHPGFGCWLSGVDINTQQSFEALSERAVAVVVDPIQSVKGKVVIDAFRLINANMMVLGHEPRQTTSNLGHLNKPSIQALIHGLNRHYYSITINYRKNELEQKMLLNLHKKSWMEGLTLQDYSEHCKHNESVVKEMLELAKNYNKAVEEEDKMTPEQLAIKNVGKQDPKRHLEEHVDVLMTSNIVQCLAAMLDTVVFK
# CSN inh = blocks human CSN-mediated cullin deneddylation. inhibition, % at 12.5 µM. AID 651999. actives 0.38% (n = 360,000). Purified CSN, SCF-Nedd8-OG deneddylation, fluorescence polarization;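 active means pattern-corrected inhibition above about 35%, with an unprinted fluorescence ratio check between 0.5 and 1.5, limit read from the data, passing the limit was not always enough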;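 further: 0% = enzyme with substrate and 100% = substrate without enzyme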
#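 Schedule: reaction 90 min, room temperature / Assay system: HEK293T-derived human Csn5 enzyme / Input: Csn5 at 0.24 nM final / Measure: inhibition of Csn5 cleavage, % / Control set: substrate-only high control, full reaction low control / Technique: fluorescence polarization of the substrate / Buffer or medium: Tris/NaCl/DTT buffer, pH 7.5 / Reagent: SCFSkp2-Nedd8OG substrate at 10 nM final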
# PREPL inhibitor = inhibits the human prolyl oligopeptidase-like enzyme. Q4J6C6. recombinant PREPL, fluorescence polarization activity-based probe. inhibition, % at 5.96 µM. actives 0.68% (n = 320,000); in the data active means inhibition above about 43%;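 further: 0% = enzyme with DMSO and 100% = wells lacking enzyme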
# Rpn11 confirm = Rpn11 inhibition confirmation, single concentration | shares compounds with Rpn11 block | actives 29% (n = 1,900) | inhibition, % at 20 µM | AID 602318 | purified human 26S proteasome, Ub4-pepOG fluorescence polarization; proteasome pretreated with epoxomicin
# MMP-2 counter-1 = MMP-2 (human) inhibition counter-screen. shares compounds with Rpn11 block. recombinant MMP-2, FRET peptide cleavage fluorescence. inhibition, % at 20 µM. actives 4% (n = 1,900);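 further: human MMP-2 activated beforehand with APMA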
# Thrombin FP = counter-screen for RPN11 inhibitors: inhibition of bovine thrombin; shares compounds with Rpn11 block; bovine thrombin cleavage of Ub4-pepOG, fluorescence polarization; inhibition, % at 20 µM; actives 13% (n = 1,900); AID 602333;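 active means mean inhibition at least 40% at 20 µM, or signal 3 deviations below plate average, so some actives read negative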;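 further: plate controls were thrombin with DMSO for no effect and buffer wells lacking thrombin for full effect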
# CSN deneddyl val = Csn5 (human) deneddylation inhibition, single-concentration validation; Csn5 deneddylation of SCF-Nedd8OG, fluorescence polarization, 90 min; inhibition, % at 16.6 µM; actives 62% (n = 540); shares compounds with CSN inh; in the data active means inhibition above about 50%;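 further: 0% = DMSO with enzyme and 100% = no enzyme wells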
# MMP-2 counter-2 = counter-screen for CSN deneddylation inhibitors: human MMP-2 inhibition. shares compounds with CSN inh. recombinant MMP-2, FRET substrate fluorescence, 60 min. inhibition, % at 16.6 µM. actives 33% (n = 540);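 active means corrected plate-normalized z-score of 5 or more, or -5 or less, or inhibition of 15% or more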;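 further: plate controls were DMSO wells with enzyme for no effect and buffer wells lacking MMP-2 for full effect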
# Thrombin cntr = blocks bovine thrombin in a CSN deneddylation counter-screen. shares compounds with CSN inh. bovine thrombin cleavage of Ub4-pepOG, fluorescence polarization. inhibition, % at 16.6 µM. actives 49% (n = 540). AID 720656;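 active means inhibition at or above a set limit, with a fluorescence interference ratio between 0.5 and a set maximum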
# An asterisk follows results filed as active; nt = no result given; + = active, no number. An excerpt weighted towards active compounds, which were near 2.4% of everything screened. Unless noted, no stated cut-off is given here; in the data, active means inhibition above about 40%; inactive means the rest.
SMILES,Neddyl block,Tb MetRS inh,HNF4A DNA FP,Rpn11 block,CSN inh,PREPL inhibitor,Rpn11 confirm,MMP-2 counter-1,Thrombin FP,CSN deneddyl val,MMP-2 counter-2,Thrombin cntr
COC(=O)c1ccc(NC(=O)c2ccc(NC(=O)c3ccco3)cc2)cc1,2.6,0.1,102.3*,96.3*,67.1*,2.9,84.9*,7.1,0.2,103.9*,5.6,-6.4
NS(=O)(=O)c1cc(C(=O)NC2CCSc3ccccc32)ccc1Cl (stereo unspecified),-6.2,-0.2,-76.6,106.4*,64.3*,13.2,97.8*,21.7,60.5*,20.8,13.4,49.3*
COc1ccccc1N1C(=N)S/C(=C\c2ccc(-c3ccccc3C(=O)O)o2)C1=O,4.6,0.7,15.1,69.5*,35.5*,15.6,73.9*,23.8,47.4*,59.5*,8.0,31.0*
CCc1noc(C)c1C(=O)OCC(=O)Nc1nc(-c2ccc(F)c(F)c2)cs1,-31.5,-0.2,1.3,2.6,1.3,-7.2,nt,nt,nt,nt,nt,nt
O=C(N/N=C/c1ccncc1)c1cccc(S(=O)(=O)Nc2ccc(Cl)cc2)c1,-8.6,0.1,-26.2,105.5*,72.3*,-3.8,139.4*,46.1*,11.6,nt,34.8*,-6.2
COc1cc(C)c2c(c1C=O)Oc1c(c(C)c(O)c3c1C(O)OC3=O)OC2=O (stereo unspecified),2.0,1.0,-47.3,40.7*,38.0*,-8.0,25.1,21.3,14.2,49.9,13.2,7.8
COc1ccccc1-n1cnc2c(c1=O)c1nc3ccccc3nc1n2-c1ccc(C)cc1,9.1,-0.4,15.0,89.7*,47.3*,-0.5,7.6,-92.3,-20.9,98.9*,5.2,2.9
O=C1NN(c2ccc(Cl)cc2)C(=O)/C1=C\c1ccc(-c2cccc(C(=O)O)c2)o1,15.8,0.1,-20.4,103.6*,36.5*,nt,141.9*,17.4,12.0,46.3,15.4*,24.1*
CC(C)c1ccc(S(=O)(=O)Nc2ccc(N3CCOCC3)cc2)cc1,5.2,-0.4,1.2,6.4,4.4,0.6,nt,nt,nt,nt,nt,nt
CCOC(=O)c1[nH]c2ccc(C)cc2c1NC(=O)CN1CCCCC1,35.6,-1.7,-0.3,-0.5,-5.7,7.5,nt,nt,nt,nt,nt,nt
Nc1c(C(=O)O)ccc2c1C(=O)c1ccccc1C2=O,-104.1,-1.0,1.1,2.3,6.0,-5.7,nt,nt,nt,nt,nt,nt
NC(=O)c1cccc(-c2ccnc3c2CC(C(=O)Nc2ccccc2)O3)c1 (stereo unspecified),2.7,0.7,4.7,-7.4,4.3,nt,nt,nt,nt,nt,nt,nt
O=C(Nc1sc2c(c1C(=O)O)CCCCC2)c1ccco1,21.0,-0.8,-0.1,1.2,0.3,1.9,nt,nt,nt,nt,nt,nt
Cc1ccc(Cn2c(C(C)Nc3nc(-c4ccc(C)cc4)cs3)nc3cc(Cl)c(Cl)cc32)cc1 (stereo unspecified),-18.6,-0.1,-43.6,71.4*,38.2*,-4.0,65.1*,51.0*,-40.7,55.0*,15.1*,7.5
CS(=O)(=O)C1=NSC2=NC(=O)/C(=C\c3cccn3-c3ccc(Cl)cc3)C(=N)N21,-15.5,1.3,7.8,46.6*,99.9*,5.7,76.5*,38.8,120.2*,-74.6,25.8*,49.6*
COc1ccc(-c2sc3ccccc3c2-c2cc(OC)ccc2C=O)cc1,-125.7,-0.5,0.4,nt,-5.8,nt,nt,nt,nt,nt,nt,nt
COC(=O)c1c(NC(=O)COC(=O)c2ccc(NC(=O)CC#N)cc2)sc2c1CCCCC2,9.3,0.9,-3.8,95.9*,57.2*,-6.2,106.1*,18.6,32.6,42.2,6.8,12.7
C[C@H]1CN([C@@H](C)CO)C(=O)CCCn2cc(nn2)CO[C@@H]1CN(C)C(=O)Nc1ccc(C(F)(F)F)cc1,-3.2,-0.2,2.3,3.5,-2.8,nt,nt,nt,nt,nt,nt,nt
O=C(Nc1ccc(C2=NCCN2)cc1)c1ccc(C(=O)Nc2ccc(C3=NCCN3)cc2)c([N+](=O)[O-])c1,-19.3,-0.9,76.0,72.7*,117.2*,45.1*,35.2,61.3*,-21.3,-39.9,86.2*,-0.7
O=C1NC(=Nc2ccc(O)cc2)S/C1=C/c1ccco1,-17.4,1.1,0.5,3.7,5.2,9.2,nt,nt,nt,nt,nt,nt
COc1ccc(/C=C2\C(=O)NC(=S)N2C(=O)c2ccc(F)cc2)cc1,11.7,0.2,72.5*,+,65.0*,-3.8,+,12.4,+,nt,-38.4*,-52.8
O=C1NC(=Nc2ccc3ccccc3c2)S/C1=C/c1ccco1,-37.1,-0.2,11.3,39.8*,67.4*,23.0,24.8,-20.9,15.8,85.2*,4.3,17.6*
COc1cccc(-c2nn(-c3ccccc3)cc2CO)c1,8.6,0.1,-1.8,-2.9,-1.7,10.0,nt,nt,nt,nt,nt,nt
O=C(/C=C/c1cccc(F)c1)OCC(=O)c1ccc[nH]1,-5.0,0.0,2.3,-4.7,5.0,2.2,nt,nt,nt,nt,nt,nt
O=Cc1cn(-c2ccccc2)nc1-c1cc2cc(O)ccc2oc1=O,nt,-0.5,-10.5,110.9*,84.3*,15.0,41.8*,13.3,34.2,-19.0,5.0,14.7
COc1cccc(NC(=O)CN(C)C(=O)c2ccc(Cl)c(S(=O)(=O)N3CCCCCC3)c2)c1,2.2,-0.7,-0.6,-3.4,-5.4,nt,nt,nt,nt,nt,nt,nt
CC(C)c1c(C(=O)Nc2ccccc2)c(-c2ccccc2)c(-c2ccc(F)cc2)n1CC[C@@H](O)C[C@@H](O)CC(=O)O,6.0,-0.9,nt,7.8,-3.3,nt,nt,nt,nt,nt,nt,nt
CC1(C)Cc2c(sc(NC(=O)COc3cccc4ccccc34)c2C#N)C(C)(C)N1,17.9,-0.6,213.7*,53.9*,101.4*,19.9,32.9,-111.7,0.9,-27.6,-8.8,-5.9
CCCCNC(=O)C1(C)CCN1C(=O)c1cccc(OC(C)=O)c1C (stereo unspecified),-2.2,0.5,0.2,-5.7,3.2,nt,nt,nt,nt,nt,nt,nt
